Assay results taken from publication PMC9311154 (British Journal of Clinical Pharmacology, 2022).
Several values for one entry are separate records, joined by “and”; a condition that tells them apart may be missing. Equal values may be shown once. Entries after “also recorded” stand apart in the source; their conditions may differ. Read-outs that look alike come from different tables or passages of the source. Marks after values point to notes of the source that are not given here.

Experiments:
Safety and tolerability [1] = format: in vivo, human
C1 esterase inhibitor = C1 esterase inhibitor activity; format: in vivo, human; settings: compared with placebo
In short: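 Healthy men given the oral test compound (25, 50 or 100 mg once daily, or 25 mg twice daily) or placebo: single dose on day 1, washout days 2–3, dosing days 4–11, once-daily dose day 12. C1 esterase inhibitor activity measured in plasma by chromogenic substrate kit on a coagulation analyser, per manufacturer's instructions. Summarised descriptively, with no prespecified formal statistics.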

FXI = FXI concentration; format: in vivo, human; settings: compared with placebo
In short: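 Healthy men randomised to the oral test compound (25/50/100 mg once daily or 25 mg twice daily) or placebo. Single dose day 1, washout days 2–3, repeat dosing days 4–11, final dose day 12, after an overnight fast of at least 10 h on profiling days. FXI concentration measured by microtitre-plate ELISA with polyclonal antibodies. Descriptive summary only.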

[2] = system: activated partial thromboplastin time (aPTT); settings: whole blood or plasma, in vitro and ex vivo; cited from earlier work
[3] = animal models; cited from earlier work
[4] = BAY 2433334 pharmacokinetics in plasma and urine, Parts A and B; format: in vivo, human; settings: for tmax: median (range)
Safety and tolerability [5] = format: in vivo, human; remark: listed apart in the source
In short: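 Randomised, single-blind, placebo-controlled dose escalation in healthy men, 36 on active and 12 on placebo. Adverse events counted as treatment-emergent if they began or worsened after first study medication, up to 7 days post-treatment. Also assessed: physical examination, vital signs, 12-lead ECG and clinical laboratory tests. All participants dosed at least once were analysed descriptively.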

[6] = system: activated partial thromboplastin time (aPTT); test: aPTT; format: in vivo, human
prothrombin time (PT) = test: Prothrombin time; format: in vivo, human; settings: compared with placebo
[7] = 25 mg multiple dose + midazolam
[8] = 25 mg treatment sequence, Total (N = 24)
[9] = 75 mg multiple dose + midazolam
[10] = 75 mg treatment sequence, Total (N = 24)
[11] = multiple once‐daily dosing for 9 consecutive days

CC[C@@H](C(=O)Nc1ccc(C(N)=O)c(F)c1)n1cc(OC)c(-c2cc(Cl)ccc2-n2cc(C(F)(F)F)nn2)cc1=O [BAY 2433334]
Adverse event(s) of special interest (Safety and tolerability [1]; [7]): 0 Number (%) | Study drug‐related adverse event(s) (Safety and tolerability [1]; [7]): 0 Number (%) | Study procedure‐related adverse event(s) (Safety and tolerability [1]; [7]): 0 Number (%) | Adverse event(s) of special interest (Safety and tolerability [1]; 25 mg multiple dose alone): 0 Number (%) | Study drug‐related adverse event(s) (Safety and tolerability [1]; 25 mg multiple dose alone): 0 Number (%) | Study procedure‐related adverse event(s) (Safety and tolerability [1]; 25 mg multiple dose alone): 1 (4.2%) Number (%) | Adverse event(s) of special interest (Safety and tolerability [1]; 25 mg single dose + midazolam): 0 Number (%) | Study drug‐related adverse event(s) (Safety and tolerability [1]; 25 mg single dose + midazolam): 0 Number (%) | Study procedure‐related adverse event(s) (Safety and tolerability [1]; 25 mg single dose + midazolam): 0 Number (%) | Adverse event(s) of special interest (Safety and tolerability [1]; [8]): 0 Number (%) | Study drug‐related adverse event(s) (Safety and tolerability [1]; [8]): 0 Number (%) | Study procedure‐related adverse event(s) (Safety and tolerability [1]; [8]): 4 (16.7%) Number (%) | Adverse event(s) of special interest (Safety and tolerability [1]; [9]): 0 Number (%) | Study drug‐related adverse event(s) (Safety and tolerability [1]; [9]): 0 Number (%) | Adverse event(s) of special interest (Safety and tolerability [1]; 75 mg multiple dose alone): 0 Number (%) | Study drug‐related adverse event(s) (Safety and tolerability [1]; 75 mg multiple dose alone): 0 Number (%) | Study procedure‐related adverse event(s) (Safety and tolerability [1]; 75 mg multiple dose alone): 0 Number (%) | Adverse event(s) of special interest (Safety and tolerability [1]; 75 mg single dose + midazolam): 0 Number (%) | Study drug‐related adverse event(s) (Safety and tolerability [1]; 75 mg single dose + midazolam): 0 Number (%) | Study procedure‐related adverse event(s) (Safety and tolerability [1]; 75 mg single dose + midazolam): 0 Number (%) | Adverse event(s) of special interest (Safety and tolerability [1]; [10]): 0 Number (%) | Study drug‐related adverse event(s) (Safety and tolerability [1]; [10]): 0 Number (%) | Study procedure‐related adverse event(s) (Safety and tolerability [1]; [10]): 2 (8.3%) Number (%) | Study drug‐related TEAEs (Safety and tolerability [1]; Part C): No study drug‐related TEAEs | Participants who discontinued study medication because of TEAEs (Safety and tolerability [1]; Part C, 75 mg): 2 participants | Effect on complement C1 esterase inhibitor activity (C1 esterase inhibitor): no significant effect | Effect on FXI concentrations (FXI): no significant effect | Prolongation of aPTT [2]: concentration‐dependent prolongation | Reduction in thrombus weight [3]: dose‐dependent reductions | Dose proportionality of AUC and Cmax in plasma ([4]; 25–100 mg OD, single and multiple dosing, Part A): dose proportional; also recorded: appeared to increase dose proportionally | arithmetic mean renal elimination (%AE,ur) of unchanged drug ([4]; after multiple dosing): 10.1–13.5% | RLIN, range ([4]; after once‐daily administration): 1.03–1.08 | arithmetic mean renal elimination (%AE,ur) of unchanged drug ([4]; after single‐dose administration): 7.61–13.4 % of the dose | geometric mean terminal half‐life (t1/2), range across treatment groups ([4]; day 1): 14.0 to 15.9 h | tmax ([4]; day 1, 25 mg BID group): 3.00 (1.00–5.98) h | tmax ([4]; day 1, 25 mg OD): 2.00 (1.48–5.98) h | tmax ([4]; day 1, 50 mg OD): 2.00 (0.750–4.00) h | tmax ([4]; day 1, 100 mg OD): 3.97 (1.47–6.00) h | apparent oral clearance, geometric means ([4]; day 1, across treatment groups): 3.68 to 4.09 L/h | median time to Cmax, range across treatment groups ([4]; day 1, all treatment groups): 2.00 to 3.97 h | tmax ([4]; day 12, 25 mg BID): 1.50 (1.00–6.00) h | tmax ([4]; day 12, 25 mg OD): 4.00 (1.00–6.03) h | tmax ([4]; day 12, 50 mg OD): 3.00 (0.750–6.05) h | tmax ([4]; day 12, 100 mg OD): 4.00 (1.50–6.00) h | apparent oral clearance, geometric means ([4]; day 12, across treatment groups): 3.39 to 4.04 L/h | mean terminal half‐life (t1/2), range across treatment groups ([4]; day 12, after multiple dosing): 15.8 to 17.8 h | median time to Cmax, range across once‐daily groups ([4]; day 12, once‐daily dosing): 3.00 to 4.00 h | RAAUC geometric mean, range [4, 11]: 1.50–1.72 | RACmax geometric mean, range [4, 11]: 1.41–1.63 | Adverse event(s) of special interest: Bleeding (Safety and tolerability [5]; 25 mg BID): 0 Number (%) | Any adverse event(s) of special interest (Safety and tolerability [5]; 25 mg BID): 1 (11.1%) Number (%) | Any study drug‐related adverse event(s) (Safety and tolerability [5]; 25 mg BID): 0 Number (%) | Any study procedure‐related adverse event(s) (Safety and tolerability [5]; 25 mg BID): 2 (22.2%) Number (%) | TEAE: Medical device site urticaria (Safety and tolerability [5]; 25 mg BID): 1 (11.1%) Number (%) | Adverse event(s) of special interest: Investigations (Safety and tolerability [5]; 25 mg BID, Glutamate dehydrogenase increased): 1 (11.1%) ^e Number (%) | Adverse event(s) of special interest: Bleeding (Safety and tolerability [5]; 25 mg OD): 0 Number (%) | Any adverse event(s) of special interest (Safety and tolerability [5]; 25 mg OD): 1 (11.1%) Number (%) | Any study drug‐related adverse event(s) (Safety and tolerability [5]; 25 mg OD): 0 Number (%) | Any study procedure‐related adverse event(s) (Safety and tolerability [5]; 25 mg OD): 1 (11.1%) Number (%) | TEAE: Medical device site urticaria (Safety and tolerability [5]; 25 mg OD): 0 Number (%) | Adverse event(s) of special interest: Investigations (Safety and tolerability [5]; 25 mg OD, Amylase increased): 1 (11.1%) ^c Number (%) | Adverse event(s) of special interest: Bleeding (Safety and tolerability [5]; 50 mg OD): 0 Number (%) | Any adverse event(s) of special interest (Safety and tolerability [5]; 50 mg OD): 1 (11.1%) Number (%) | Any study drug‐related adverse event(s) (Safety and tolerability [5]; 50 mg OD): 0 Number (%) | Any study procedure‐related adverse event(s) (Safety and tolerability [5]; 50 mg OD): 3 (33.3%) Number (%) | TEAE: Medical device site urticaria (Safety and tolerability [5]; 50 mg OD): 0 Number (%) | Adverse event(s) of special interest: Investigations (Safety and tolerability [5]; 50 mg OD, Lipase increased): 1 (11.1%) ^d Number (%) | Adverse event(s) of special interest: Bleeding (Safety and tolerability [5]; 100 mg OD): 0 Number (%) | Any adverse event(s) of special interest (Safety and tolerability [5]; 100 mg OD): 1 (11.1%) Number (%) | Any study procedure‐related adverse event(s) (Safety and tolerability [5]; 100 mg OD): 1 (11.1%) Number (%) | TEAE: Medical device site urticaria (Safety and tolerability [5]; 100 mg OD): 1 (11.1%) Number (%) | Any study drug‐related adverse event(s) (Safety and tolerability [5]; 100 mg OD, Headache): 2 Number (%) and 2 (22.2%) ^b Number (%) | Adverse event(s) of special interest: Investigations (Safety and tolerability [5]; 100 mg OD, Lipase increased): 1 (11.1%) ^d Number (%) | Adverse events leading to discontinuation (Safety and tolerability [5]; Parts A or B): No adverse events leading to discontinuation | Adverse event(s) of special interest: Bleeding (Safety and tolerability [5]; Total BAY 2433334 (n = 36)): 0 Number (%) | Adverse event(s) of special interest: Investigations (Safety and tolerability [5]; Total BAY 2433334 (n = 36)): 4 (11.1%) Number (%) | Any adverse event(s) of special interest (Safety and tolerability [5]; Total BAY 2433334 (n = 36)): 4 (11.1%) Number (%) | Any study drug‐related adverse event(s) (Safety and tolerability [5]; Total BAY 2433334 (n = 36)): 2 (5.6%) Number (%) | Any study procedure‐related adverse event(s) (Safety and tolerability [5]; Total BAY 2433334 (n = 36)): 7 (19.4%) Number (%) | TEAE: Medical device site urticaria (Safety and tolerability [5]; Total BAY 2433334 (n = 36)): 2 (5.6%) Number (%) | Adverse events related to bleeding (Safety and tolerability [5]; all study parts): no clinically relevant adverse events related to bleeding | Serious adverse events (Safety and tolerability [5]; all study parts): no serious adverse events were reported | Tolerability (Safety and tolerability [5]; all study parts): well tolerated | Effects on vital signs, ECG or clinical laboratory investigations (Safety and tolerability [5]; other than the anticipated prolongation of aPTT): No clinically relevant effects | Prolongation of aPTT ([6]; Parts A and B): dose‐dependent prolongation | first time point at which prolongation of aPTT was apparent ([6]; after dosing): 30 min | time of maximal aPTT prolongation after dosing ([6]; in vivo): approximately 4 h | Effect on PT (absolute and INR values) (prothrombin time (PT)): no effect
